Laboratory results from ChEMBL document CHEMBL3046718, “Synthesis and herbicidal activity of 5-(4-hydroxybenzyl)-2-thioxoimidazolidin-4-one esters” (2011).

How the values were obtained:
Assay type in all cases: functional
[1] = test system: Setaria viridis; assay: Herbicidal activity against Setaria viridis (green foxtail) at 1000 g/ha treated as post-emergence under greenhouse condition
[2] = test system: Stellaria media; assay: Herbicidal activity against Stellaria media at 1000 g/ha treated as pre-emergence under greenhouse condition
[3] = test system: Echinochloa crus-galli; assay: Herbicidal activity against Echinochloa crus-galli (barnyard grass) at 1000 g/ha treated as post-emergence under greenhouse condition
[4] = test system: Zea mays; assay: Herbicidal activity against Zea mays (maize) assessed as inhibition of root growth at 200 ug/ml relative to control; settings: read-out: GI
How it was run: (§1)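 Seedlings were grown in an illumination incubator from ten Zea mays seeds or five Triticum aestivum seeds per plate, on filter paper wetted with 2 mL of test solution at 200 mg/L. Distilled water served as blank and metazachlor as positive control. Inhibitory ratio (0–100%) was scored against distilled water.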

[5] = test system: Echinochloa crus-galli; assay: Herbicidal activity against Echinochloa crus-galli (barnyard grass) at 1000 g/ha treated as pre-emergence under greenhouse condition
[6] = test system: Triticum aestivum; assay: Herbicidal activity against Triticum aestivum (wheat) assessed as inhibition of height growth at 200 ug/ml relative to control; settings: read-out: GI; how it was run: as §1
[7] = test system: Arabidopsis thaliana; assay: Herbicidal activity against Arabidopsis thaliana assessed as inhibition of seed germination at 200 ug/ml relative to control
How it was run: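 Five sterilized Arabidopsis thaliana […] per well in 24-well sterile plates, each with 100 μL of test solution at 200 mg/L, grown in an illumination incubator. Distilled water served as blank and metazachlor as positive control. Inhibitory ratio (0–100%) was scored against distilled water.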

[8] = test system: Setaria viridis; assay: Herbicidal activity against Setaria viridis (green foxtail) at 1000 g/ha treated as pre-emergence under greenhouse condition
[9] = test system: Stellaria media; assay: Herbicidal activity against Stellaria media at 1000 g/ha treated as post-emergence under greenhouse condition
[10] = test system: Triticum aestivum; assay: Herbicidal activity against Triticum aestivum (wheat) assessed as inhibition of root growth at 200 ug/ml relative to control; settings: read-out: GI; how it was run: as §1
[11] = test system: Zea mays; assay: Herbicidal activity against Zea mays (maize) assessed as inhibition of height growth at 200 ug/ml relative to control; settings: read-out: GI; how it was run: as §1

Structure (SMILES) | inhibition at 1000 g/ha [1] | inhibition at 1000 g/ha [2] | inhibition at 1000 g/ha [3] | inhibition of growth at 200 µg/mL [4] | inhibition at 1000 g/ha [5] | inhibition of growth at 200 µg/mL [6] | inhibition at 200 µg/mL [7] | inhibition at 1000 g/ha [8] | inhibition at 1000 g/ha [9] | inhibition of growth at 200 µg/mL [10] | inhibition of growth at 200 µg/mL [11]
O=C(Cc1cccc2ccccc12)Oc1ccc(CC2NC(=S)NC2=O)cc1 (configuration not stated) | 0% | 60% | 0% | 88% | 50% | 100% | 10% | 50% | 0% | 56.7% | 77.4%
COc1cc(C(=O)Oc2ccc(CC3NC(=S)NC3=O)cc2)cc(OC)c1OC (configuration not stated) |  |  |  | 19.9% |  | 42.3% | 10% |  |  | 59.7% | 22.1%
COc1ccc(C(=O)Oc2ccc(CC3NC(=S)NC3=O)cc2)cc1OC (configuration not stated) |  |  |  | 64.2% |  | 26.1% | 50% |  |  | 43.1% | 57.9%
CC(=O)Oc1ccc(CC2NC(=S)NC2=O)cc1 (configuration not stated) |  |  |  | -6.7% |  | -3.6% | 10% |  |  | 20.9% | -14.5%
Cc1cccc(C)c1N(Cn1cccn1)C(=O)CCl [METAZACHLOR] |  |  |  | 83% |  | 78.6% | 70% |  |  | 77.7% | 79%
O=C(Oc1ccc(CC2NC(=S)NC2=O)cc1)c1ccccc1[N+](=O)[O-] (configuration not stated) |  |  |  | 7.6% |  | 3.7% | 40% |  |  | 10.6% | 63.6%
CC(C)(C)c1ccc(C(=O)Oc2ccc(CC3NC(=S)NC3=O)cc2)cc1 (configuration not stated) |  |  |  | 22.5% |  | 55.5% | 10% |  |  | 25.9% | 30.9%
O=C(Oc1ccc(CC2NC(=S)NC2=O)cc1)c1ccc(Cl)cc1 (configuration not stated) |  |  |  | 8.6% |  | -12.9% | 40% |  |  | -13.6% | 23.5%
O=C(Oc1ccc(CC2NC(=S)NC2=O)cc1)c1cc([N+](=O)[O-])cc([N+](=O)[O-])c1 (configuration not stated) |  |  |  | 71% |  | 86.2% | 5% |  |  | 18.8% | 27.8%
O=C(Cc1ccc(F)cc1)Oc1ccc(CC2NC(=S)NC2=O)cc1 (configuration not stated) |  |  |  | 77.3% |  | 50.2% | 20% |  |  | 86.6% | 70.1%
O=C(Oc1ccc(CC2NC(=S)NC2=O)cc1)c1cccc(Cl)c1 (configuration not stated) |  |  |  | 22.1% |  | 8.8% | 70% |  |  | 47.5% | 41.7%
Cc1cccc(C(=O)Oc2ccc(CC3NC(=S)NC3=O)cc2)c1 (configuration not stated) |  |  |  | 61.3% |  | -14.8% | 50% |  |  | 12.7% | 62.8%
O=C(Oc1ccc(CC2NC(=S)NC2=O)cc1)c1ccc(Cl)c([N+](=O)[O-])c1 (configuration not stated) |  |  |  | 44.2% |  | -3.7% | 50% |  |  | 2.6% | 54.4%
COc1ccccc1C(=O)Oc1ccc(CC2NC(=S)NC2=O)cc1 (configuration not stated) |  |  |  | -29% |  | 81.3% | 50% |  |  | 79.1% | -26.2%
O=C(Oc1ccc(CC2NC(=S)NC2=O)cc1)c1ccccc1Cl (configuration not stated) |  |  |  | 5.9% |  | 24.7% | 30% |  |  | 53.4% | 53.4%
O=C(COc1ccc(Cl)cc1Cl)Oc1ccc(CC2NC(=S)NC2=O)cc1 (configuration not stated) |  |  |  | 74.9% |  | 97.8% | 50% |  |  | 99.6% | 65.5%
COc1ccc(C(=O)Oc2ccc(CC3NC(=S)NC3=O)cc2)cc1 (configuration not stated) |  |  |  | 17.8% |  | 25.1% | 30% |  |  | 32.2% | 33.5%
O=C(Oc1ccc(CC2NC(=S)NC2=O)cc1)c1ccc(Br)cc1 (configuration not stated) |  |  |  | 22% |  | 5.2% | 60% |  |  | -48% | 14.7%

Structure (SMILES) | inhibition at 1000 g/ha [1] | inhibition at 1000 g/ha [2] | inhibition at 1000 g/ha [3] | inhibition of growth at 200 µg/mL [4] | inhibition at 1000 g/ha [5] | inhibition of growth at 200 µg/mL [6] | inhibition at 200 µg/mL [7] | inhibition at 1000 g/ha [8] | inhibition at 1000 g/ha [9] | inhibition of growth at 200 µg/mL [10] | inhibition of growth at 200 µg/mL [11]
O=C(Oc1ccc(CC2NC(=S)NC2=O)cc1)c1cccs1 (configuration not stated) |  |  |  | -24.7% |  | -1.2% | 20% |  |  | 15.5% | 11.6%
O=C(Oc1ccc(CC2NC(=S)NC2=O)cc1)c1ccc([N+](=O)[O-])cc1 (configuration not stated) | 0% | 60% | 0% | 100% | 50% | -24.6% | 40% | 50% | 0% | -25.8% | 100%
O=C(Oc1ccc(CC2NC(=S)NC2=O)cc1)c1cccc([N+](=O)[O-])c1 (configuration not stated) |  |  |  | -16.3% |  | 20.6% | 20% |  |  | 16.3% | 3.9%
O=C(/C=C/c1ccccc1)Oc1ccc(CC2NC(=S)NC2=O)cc1 (configuration not stated) |  |  |  | 77.9% |  | 33.8% | 10% |  |  | 2.5% | 52.7%
O=C(Cc1ccccc1)Oc1ccc(CC2NC(=S)NC2=O)cc1 (configuration not stated) |  |  |  | 58.1% |  | 34.9% | 20% |  |  | 42.1% | 53.9%
O=C(Oc1ccc(CC2NC(=S)NC2=O)cc1)c1ccc(F)cc1 (configuration not stated) |  |  |  | 66.3% |  | -22.9% | 20% |  |  | -8.5% | 32.8%
O=C(Oc1ccc(CC2NC(=S)NC2=O)cc1)c1ccccc1 (configuration not stated) |  |  |  | 44.5% |  | -11.1% | 10% |  |  | 16.2% | 26.6%
Cc1ccc(C(=O)Oc2ccc(CC3NC(=S)NC3=O)cc2)cc1 (configuration not stated) |  |  |  | 38.7% |  | 1.27% | 60% |  |  | 16.8% | 27.9%
COc1ccc(C(=O)Oc2ccc(CC3NC(=S)NC3=O)cc2)c(OC)c1 (configuration not stated) |  |  |  | -11.6% |  | -2.9% | 20% |  |  | 10.7% | 19.6%
O=C(Oc1ccc(CC2NC(=S)NC2=O)cc1)c1ccc(Cl)c(Cl)c1 (configuration not stated) |  |  |  | 24.1% |  | -15.8% | 40% |  |  | 7% | 36.7%
O=C(Cc1cc(C(F)(F)F)cc(C(F)(F)F)c1)Oc1ccc(CC2NC(=S)NC2=O)cc1 (configuration not stated) |  |  |  | 71.5% |  | 65.5% | 5% |  |  | 32.7% | 45.5%
O=C(Oc1ccc(CC2NC(=S)NC2=O)cc1)c1ccccc1F (configuration not stated) |  |  |  | -30.2% |  | 48.4% | 30% |  |  | 57.9% | -19.4%
COc1cccc(C(=O)Oc2ccc(CC3NC(=S)NC3=O)cc2)c1OC (configuration not stated) |  |  |  | 11.2% |  | -10.9% | 20% |  |  | 20.9% | 6.7%
O=C(Oc1ccc(CC2NC(=S)NC2=O)cc1)c1ccc(-c2ccccc2)cc1 (configuration not stated) |  |  |  | 48.7% |  | 20.9% | 5% |  |  | 3.2% | 42.4%
Cc1ccccc1C(=O)Oc1ccc(CC2NC(=S)NC2=O)cc1 (configuration not stated) |  |  |  | 33.5% |  | 5.8% | 60% |  |  | 20.7% | 53.2%
O=C(Oc1ccc(CC2NC(=S)NC2=O)cc1)c1ccco1 (configuration not stated) |  |  |  | 60.7% |  | 27.5% | 40% |  |  | 30.3% | 72.8%
O=C(COc1ccc(Cl)cc1)Oc1ccc(CC2NC(=S)NC2=O)cc1 (configuration not stated) |  |  |  | 59.4% |  | 95.2% | 40% |  |  | 99.6% | 16.4%
